Measurements published in ChEMBL document CHEMBL1287740, “Synthesis and bio-evaluation of alkylaminoaryl phenyl cyclopropyl methanones as antitubercular and antimalarial agents” (Bioorg Med Chem, 2010).
Values after ≈ are worked out from the molar mass of the structure shown. Active and inactive are the calls of the source. The calls are words filed in the database; no cut-off is given here.

Tests used:
[1] = system: Plasmodium falciparum; test: Antimalarial activity against Plasmodium falciparum 3D7 assessed as maturation of schizonts after 24 to 32 hrs by microdilution method; format: functional
In short: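 P. falciparum 3D7 (chloroquine sensitive); twofold serial dilutions in complete RPMI 1640 from 10 mg/ml DMSO stocks, parasitized RBCs added (final hematocrit 3–4%, 1.0–2.0% parasitaemia, >95% rings). Incubated 24–32 h at 37 °C with 5% CO2. Thin smears stained with 15% Giemsa; schizont maturation scored against controls to give MIC.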

[2] = Selectivity index, ratio of CC50 for african green monkey (Cercopithecus aethiops) Vero cells to IC50 for Plasmodium falciparum 3D7; format: functional
In short: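 Ratio of Vero CC50 (resazurin fluorescence after 72 h exposure) to P. falciparum 3D7 IC50 (radiolabelled hypoxanthine uptake; 24 h compound exposure, then 48 h with label).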

[3] = Cytotoxicity against african green monkey Vero cells after 72 hrs; format: cell-based; details: chlorocebus sabaeus
In short: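 Vero (C1008 monkey kidney) cells grown in MEM + 15% FBS, 5% CO2, 37 °C. Trypsinized cells at 1 × 10^5 cells/ml seeded and allowed to adhere overnight, then exposed to serial compound dilutions for 72 h. Resazurin added and fluorescence read after 4 h.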

[4] = system: Plasmodium falciparum; test: Antimalarial activity against Plasmodium falciparum 3D7 assessed as radiolabeled hypoxanthine uptake after 48 hrs by scintillation counting; format: functional, organism-based; details: 3D7, 48 h
In short: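 Chloroquine-sensitive P. falciparum 3D7 asynchronous culture at 0.5% parasitaemia and 1.5% hematocrit, exposed to compounds for 24 h at 37 °C in CO2. Radiolabelled hypoxanthine (0.5 µCi/well) then added and incubation continued 48 h. Cells harvested onto filter paper, and radioactivity counted by scintillation β-counter. IC50 derived from hypoxanthine uptake.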

[5] = system: Mycobacterium tuberculosis; test: Antimicrobial activity against Mycobacterium tuberculosis H37Rv after 30 days by agar microdilution method; format: functional
In short: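 Twofold dilutions of compound in DMSO incorporated into Middlebrook 7H10 medium with OADC supplement in slanted tubes, preincubated 37 °C for 24 h, then streaked with H37Rv harvested from L-J medium into 0.85% saline with 0.05% Tween-80 (5 × 10^5 bacilli per tube). Incubated at 37 °C; MIC = lowest concentration giving complete inhibition of colonies versus drug-free control.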

[6] = system: Mycolicibacterium aurum; test: Inhibition of type II fatty acid biosynthesis pathway in Mycobacterium aurum at 50 uM after 12 hrs by lacZ reporter assay relative to untreated control; format: functional
In short: (§1)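 Recombinant M. aurum lacZ reporter strains (kasA promoter or hsp60 promoter) grown in Sauton's medium with kanamycin at 37 °C to 0.5 OD600, diluted to 0.04–0.05 OD, equilibrated 2 h, then treated 12 h at 37 °C (10, 25, 50, 75 µM). Cells sonicated in PBS pH 7.2 and protein normalized by Bradford. β-gal measured with ONPG (4 mg/ml), 30 min at 37 °C, stopped with Na2CO3, OD 410 nm. Triplicates, relative to untreated control.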

[7] = system: Mycolicibacterium aurum; test: Inhibition of type II fatty acid biosynthesis pathway in Mycobacterium aurum at 25 uM after 12 hrs by lacZ reporter assay relative to untreated control; format: functional; in short: as §1

Structure (SMILES): CCCCCCCC/C=C\CCCCCCCCNc1ccc(C(=O)C2CC2c2ccc(Cl)cc2)cc1 (stereo unspecified)
- MIC [1]: > 50 µg/mL
- Ratio CC50/IC50 [2]: 5.24
- CC50 at 72 h [3]: 393 µg/mL (≈ 753 µM)
- IC50 [4]: 75.1 µg/mL (≈ 144 µM)
- MIC [5]: 12.5 µg/mL (≈ 23.9 µM)

Structure (SMILES): CCCCNc1ccc(C(=O)C2CC2c2ccc(Cl)cc2)cc1 (stereo unspecified)
- MIC [1]: 0.6 µg/mL (≈ 1.83 µM)
- Ratio CC50/IC50 [2]: 958.69
- inhibition at 50 µM [6]: 60.9%
- CC50 at 72 h [3]: 316 µg/mL (≈ 965 µM)
- IC50 [4]: 0.33 µg/mL (≈ 1.01 µM)
- inhibition at 25 µM [7]: 39.5%
- MIC [5]: 12.5 µg/mL (≈ 38.1 µM)

Structure (SMILES): O=C(c1ccc(NCc2ccco2)cc1)C1CC1c1ccc(Cl)cc1 (stereo unspecified)
- MIC [1]: 10 µg/mL (≈ 28.4 µM)
- Ratio CC50/IC50 [2]: 149.64
- inhibition at 50 µM [6]: 27.4%
- CC50 at 72 h [3]: 256 µg/mL (≈ 727 µM)
- IC50 [4]: 1.71 µg/mL (≈ 4.86 µM)
- inhibition at 25 µM [7]: 16.5%
- MIC [5]: 3.12 µg/mL (≈ 8.87 µM)

Structure (SMILES): O=C(c1ccc(N2CCOCC2)cc1)C1CC1c1ccc(Cl)cc1 (stereo unspecified)
- MIC [1]: 10 µg/mL (≈ 29.3 µM)
- Ratio CC50/IC50 [2]: 149.92
- inhibition at 50 µM [6]: 3.81%
- CC50 at 72 h [3]: 453 µg/mL (≈ 1320 µM)
- IC50 [4]: 3.02 µg/mL (≈ 8.83 µM)
- inhibition at 25 µM [7]: 29.8%
- MIC [5]: > 12.5 µg/mL

Structure (SMILES): CCN(CC)CCCC(C)Nc1ccnc2cc(Cl)ccc12 (stereo unspecified) [CHLOROQUINE]
- MIC [1]: 0.05 µg/mL (≈ 0.156 µM)

Structure (SMILES): O=C(c1ccc(NCCn2ccnc2)cc1)C1CC1c1ccc(Cl)cc1 (stereo unspecified)
- MIC [1]: 0.062 µg/mL (≈ 0.169 µM)
- Ratio CC50/IC50 [2]: 6948.57
- inhibition at 50 µM [6]: 50.2%
- CC50 at 72 h [3]: 243 µg/mL (≈ 665 µM)
- IC50 [4]: 0.035 µg/mL (≈ 0.0957 µM)
- inhibition at 25 µM [7]: 48.6%
- MIC [5]: 6.25 µg/mL (≈ 17.1 µM)

Structure (SMILES): O=C(/C=C/c1ccc(Cl)cc1)c1ccc(NCc2ccco2)cc1
- MIC [1]: 10 µg/mL (≈ 29.6 µM)
- Ratio CC50/IC50 [2]: 531.62
- CC50 at 72 h [3]: 404 µg/mL (≈ 1200 µM)
- IC50 [4]: 0.76 µg/mL (≈ 2.25 µM)
- MIC [5]: 12.5 µg/mL (≈ 37 µM)

Structure (SMILES): O=C(/C=C/c1ccc(Cl)cc1)c1ccc(N2CCOCC2)cc1
- MIC [1]: 50 µg/mL (≈ 153 µM)
- Ratio CC50/IC50 [2]: 7.33
- inhibition at 50 µM [6]: 42.9%
- CC50 at 72 h [3]: 35.6 µg/mL (≈ 109 µM)
- IC50 [4]: 4.86 µg/mL (≈ 14.8 µM)
- inhibition at 25 µM [7]: 47.1%
- MIC [5]: 6.25 µg/mL (≈ 19.1 µM)

Structure (SMILES): O=C(/C=C/c1ccc(Cl)cc1)c1ccc(N2CCCCC2)cc1
- MIC [1]: 50 µg/mL (≈ 153 µM)
- Ratio CC50/IC50 [2]: 26.3
- CC50 at 72 h [3]: 235 µg/mL (≈ 720 µM)
- IC50 [4]: 8.92 µg/mL (≈ 27.4 µM)
- MIC [5]: > 12.5 µg/mL

Structure (SMILES): COc1ccc(C2CC2C(=O)c2ccc(N3CCN(C)CC3)cc2)cc1OC (stereo unspecified)
- MIC [1]: 50 µg/mL (≈ 131 µM)
- Ratio CC50/IC50 [2]: 37.23
- CC50 at 72 h [3]: 77.8 µg/mL (≈ 205 µM)
- IC50 [4]: 2.09 µg/mL (≈ 5.49 µM)
- MIC [5]: > 12.5 µg/mL

Structure (SMILES): NNC(=O)c1ccncc1 [ISONIAZID]
- MIC [5]: 0.025 µg/mL (≈ 0.182 µM)

Structure (SMILES): CCCCCCCCCCCCNc1ccc(C(=O)C2CC2c2ccc(Cl)cc2)cc1 (stereo unspecified)
- MIC [1]: > 50 µg/mL
- Ratio CC50/IC50 [2]: 37.08
- inhibition at 50 µM [6]: 32.7%
- CC50 at 72 h [3]: 386 µg/mL (≈ 876 µM)
- IC50 [4]: 10.4 µg/mL (≈ 23.6 µM)
- inhibition at 25 µM [7]: 27%
- MIC [5]: Insoluble

Structure (SMILES): O=C(c1ccc(N2CCCCC2)cc1)C1CC1c1ccc(Cl)cc1 (stereo unspecified)
- MIC [1]: 10 µg/mL (≈ 29.4 µM)
- Ratio CC50/IC50 [2]: 46.99
- CC50 at 72 h [3]: 284 µg/mL (≈ 836 µM)
- IC50 [4]: 6.05 µg/mL (≈ 17.8 µM)
- MIC [5]: > 12.5 µg/mL

Structure (SMILES): CN1CCN(c2ccc(C(=O)C3CC3c3ccc(Cl)cc3)cc2)CC1 (stereo unspecified)
- MIC [1]: 10 µg/mL (≈ 28.2 µM)
- Ratio CC50/IC50 [2]: 151.96
- inhibition at 50 µM [6]: 0.17%
- CC50 at 72 h [3]: 82.1 µg/mL (≈ 231 µM)
- IC50 [4]: 0.54 µg/mL (≈ 1.52 µM)
- inhibition [7]: inactive
- MIC [5]: 6.25 µg/mL (≈ 17.6 µM)

Structure (SMILES): COc1ccc(CNc2ccc(C(=O)C3CC3c3ccc(Cl)cc3)cc2)cc1OC (stereo unspecified)
- MIC [1]: 10 µg/mL (≈ 23.7 µM)
- Ratio CC50/IC50 [2]: 52.73
- CC50 at 72 h [3]: 422 µg/mL (≈ 1000 µM)
- IC50 [4]: 8 µg/mL (≈ 19 µM)
- MIC [5]: > 12.5 µg/mL
